Legend:
D(2) dopamine receptor [1] = target: T1, D(2) dopamine receptor (Rattus norvegicus, UniProt P61169); assay: Evaluated for its ability to displace tritiated receptor ligand in rat striatal membranes 3[H]spiperone, a dopamine antagonist; format: functional, cell membranes, Striatum, Membrane
D(2) dopamine receptor [2] = target: T1, D(2) dopamine receptor; assay: Evaluated for its ability to displace tritiated receptor ligand in rat striatal membranes [3H]ADTN, a dopamine agonist; format: functional, cell membranes, Striatum, Membrane
Rattus norvegicus [3] = assay: Evaluated in vivo for its ability to induce contralateral rotational behavior in rats with unilateral, 6-hydroxy DA induced lesions of the substantia nigra at 3 mg/kg dosage orally; format: functional; conditions: route oral
Outline: (§1)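 Rats given a unilateral 6-hydroxydopamine injection into the substantia nigra (8 μg per rat) at least 1 month earlier. Drug was given orally or subcutaneously and contralateral turns were recorded. Totals are cumulative at 1 h or 2 h after dosing, reported as means ± SEM with n = 3-6 rats.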

D(2) dopamine receptor [4] = target: T1, D(2) dopamine receptor; assay: Compound was evaluated for its ability to displace tritiated receptor ligand in rat striatal membranes [3H]ADTN, a dopamine agonist; format: functional, cell membranes, Striatum, Membrane
Rattus norvegicus [5] = assay: Compound was evaluated for increase striatal acetyl choline (AcCh) concentration in intact rat administered subcutaneously.; format: functional; conditions: sc
Rattus norvegicus [6] = assay: Compound was evaluated for D2 dopaminergic activity measured as total contralateral turns expressed as mean after 1 hr at a dose of 0.1 mg/kg administered subcutaneously; format: functional; conditions: route subcutaneous; outline: as §1
Rattus norvegicus [7] = assay: Compound was evaluated for D2 dopaminergic activity measured as total contralateral turns expressed as mean after 1 hr at a dose of 0.3 mg/kg administered subcutaneously; format: functional; conditions: route subcutaneous; outline: as §1
Rattus norvegicus [8] = assay: Compound was evaluated for D2 dopaminergic activity measured as total contralateral turns expressed as mean after 1 hr at a dose of 0.3 mg/kg peroral administration.; format: functional; conditions: route oral; outline: as §1
Rattus norvegicus [9] = assay: Compound was evaluated for D2 dopaminergic activity measured as total contralateral turns expressed as mean after 1 hr at a dose of 1 mg/kg peroral administration; format: functional; conditions: route oral; outline: as §1
Rattus norvegicus [10] = assay: Compound was evaluated for D2 dopaminergic activity measured as total contralateral turns expressed as mean after 1 hr at a dose of 3 mg/kg peroral administration.; format: functional; conditions: route oral; outline: as §1
Rattus norvegicus [11] = assay: Compound was evaluated for D2 dopaminergic activity measured as total contralateral turns expressed as mean after 2 hr at a dose of 0.1 mg/kg administered subcutaneously; format: functional; conditions: route subcutaneous; outline: as §1
Rattus norvegicus [12] = assay: Compound was evaluated for D2 dopaminergic activity measured as total contralateral turns expressed as mean after 2 hr at a dose of 0.3 mg/kg administered subcutaneously; format: functional; conditions: route subcutaneous; outline: as §1
Rattus norvegicus [13] = assay: Compound was evaluated for D2 dopaminergic activity measured as total contralateral turns expressed as mean after 2 hr at a dose of 0.3 mg/kg peroral administration.; format: functional; conditions: route oral; outline: as §1
Rattus norvegicus [14] = assay: Compound was evaluated for D2 dopaminergic activity measured as total contralateral turns expressed as mean after 2 hr at a dose of 1 mg/kg peroral administration; format: functional; conditions: route oral; outline: as §1
Rattus norvegicus [15] = assay: Compound was evaluated for D2 dopaminergic activity measured as total contralateral turns expressed as mean after 2 hr at a dose of 3 mg/kg peroral administration.; format: functional; conditions: route oral; outline: as §1
Rattus norvegicus [16] = assay: Compound was evaluated for D2 dopaminergic activity measured as total contralateral turns after 1 hr at a dose of 0.03 mg/kg administered subcutaneously.; format: functional; conditions: route subcutaneous; outline: as §1
D(2) dopamine receptor [17] = target: T1, D(2) dopamine receptor; assay: Compound was evaluated for its ability to displace tritiated receptor ligand in rat striatal membranes 3[H]spiperone, a dopamine antagonist; format: functional, cell membranes, Striatum, Membrane
Outline: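 Rat striatal membranes (0.3–1.0 mg protein/mL) with 0.1 nmol/l [³H]spiperone in 50 mmol Tris/HCl, pH 7.7, plus 0.1% ascorbic acid. Incubated 15 min at 37 °C, stopped by rapid filtration and three ice-cold washes. Nonspecific binding was defined with 1 μmol/L (+)-butaclamol. Values are means ± SD of 2-4 independent determinations, with triplicates per concentration.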

Rattus norvegicus [18] = assay: compound was evaluated for increase striatal acetyl choline (AcCh) concentration in intact rat administered subcutaneously.; format: functional; conditions: sc
Rattus norvegicus [19] = assay: Compound was evaluated for D2 dopaminergic activity measured as total contralateral turns after 2 hr at a dose of 0.3 mg/kg peroral administration.; format: functional; conditions: route oral; outline: as §1
Rattus norvegicus [20] = assay: Compound was evaluated for D2 dopaminergic activity measured as total contralateral turns after 2 hr at a dose of 1 mg/kg peroral administration.; format: functional; conditions: route oral; outline: as §1
Rattus norvegicus [21] = assay: Compound was evaluated for D2 dopaminergic activity measured as total contralateral turns after 2 hr at a dose of 3 mg/kg peroral administration.; format: functional; conditions: route oral; outline: as §1
Rattus norvegicus [22] = assay: Compound was evaluated for D2 dopaminergic activity measured as total contralateral turns after 1 hr at a dose of 0.1 mg/kg administered subcutaneously.; format: functional; conditions: route subcutaneous; outline: as §1
Rattus norvegicus [23] = assay: Compound was evaluated for D2 dopaminergic activity measured as total contralateral turns after 1 hr at a dose of 0.1 mg/kg peroral administration.; format: functional; conditions: route oral; outline: as §1
Rattus norvegicus [24] = assay: Compound was evaluated for D2 dopaminergic activity measured as total contralateral turns after 1 hr at a dose of 0.3 mg/kg peroral administration.; format: functional; conditions: route oral; outline: as §1
Rattus norvegicus [25] = assay: Compound was evaluated for D2 dopaminergic activity measured as total contralateral turns after 1 hr at a dose of 1 mg/kg peroral administration.; format: functional; conditions: route oral; outline: as §1
Rattus norvegicus [26] = assay: Compound was evaluated for D2 dopaminergic activity measured as total contralateral turns after 1 hr at a dose of 3 mg/kg peroral administration.; format: functional; conditions: route oral; outline: as §1
Rattus norvegicus [27] = assay: Compound was evaluated for D2 dopaminergic activity measured as total contralateral turns after 2 hr at a dose of 0.03 mg/kg administered subcutaneously.; format: functional; conditions: route subcutaneous; outline: as §1
Rattus norvegicus [28] = assay: Compound was evaluated for D2 dopaminergic activity measured as total contralateral turns after 2 hr at a dose of 0.1 mg/kg administered subcutaneously.; format: functional; conditions: route subcutaneous; outline: as §1
Rattus norvegicus [29] = assay: Compound was evaluated for D2 dopaminergic activity measured as total contralateral turns after 2 hr at a dose of 0.1 mg/kg peroral administration.; format: functional; conditions: route oral; outline: as §1

T1 sequence (P61169 whole entry): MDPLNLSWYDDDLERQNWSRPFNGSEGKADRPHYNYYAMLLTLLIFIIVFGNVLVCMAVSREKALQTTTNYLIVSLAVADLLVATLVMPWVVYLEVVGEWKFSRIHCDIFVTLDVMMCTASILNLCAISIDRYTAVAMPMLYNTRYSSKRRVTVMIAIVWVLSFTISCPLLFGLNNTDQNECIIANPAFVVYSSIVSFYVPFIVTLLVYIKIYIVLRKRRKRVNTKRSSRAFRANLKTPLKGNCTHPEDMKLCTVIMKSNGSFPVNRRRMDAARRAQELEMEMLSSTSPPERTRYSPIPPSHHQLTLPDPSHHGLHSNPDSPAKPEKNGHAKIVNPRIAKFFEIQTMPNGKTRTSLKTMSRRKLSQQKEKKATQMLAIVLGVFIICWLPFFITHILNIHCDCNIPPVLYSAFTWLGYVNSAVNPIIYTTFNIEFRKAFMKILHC

Row | SMILES | IC50 (D(2) dopamine receptor [1]) [nM] | Ki (D(2) dopamine receptor [2]) [nM] | Turns/first hour (Rattus norvegicus [3]) | further results
1 | C1=C(c2ccccc2)CCN(CCc2c[nH]c3ccccc23)C1 | 100 | 81 | <50 | 
2 | COc1ccc2[nH]cc(CCCCN3CC=C(c4ccccc4)CC3)c2c1 | 20 | 4.4 | 504 | 
3 | Clc1ccc(C2=CCN(CCCCc3c[nH]c4ccccc34)CC2)cc1 | 100 | 46 | 100 | 
4 | Oc1ccc2c(CCCCN3CC=C(c4ccccc4)CC3)c[nH]c2c1 | 8 | 2.5 | 786 | 
5 | C1=CCN(CCCCc2c[nH]c3ccccc23)CC1 | > 1000 | > 1000 | <100 | 
6 | C1=C(c2ccccc2)CCN(CCCCCCc2c[nH]c3ccccc23)C1 | 40 | 4.3 | <100 | 
7 | COc1ccc2c(CCCCN3CC=C(c4ccccc4)CC3)c[nH]c2c1 | 9 | 1.8 | 792 | 
8 | Cn1cc(CCCCN2CC=C(c3ccccc3)CC2)c2ccccc21 | 100 | 15 | 121 | 
9 | Clc1ccccc1C1=CCN(CCCCc2c[nH]c3ccccc23)CC1 | 100 | 21 | <50 | 
10 | C1=C(c2ccccc2)CCN(CCCc2c[nH]c3ccccc23)C1 | 50 | 12 | ~250 | 
11 | Fc1ccccc1C1=CCN(CCCCc2c[nH]c3ccccc23)CC1 | 20 | 4 | 186 | 
12 | Clc1ccc2[nH]cc(CCCCN3CC=C(c4ccccc4)CC3)c2c1 | 50 | 3.1 | <50 | 
13 | Fc1ccc2[nH]cc(CCCCN3CC=C(c4ccccc4)CC3)c2c1 | 10 | 1.6 | 552 | 
14 | Cc1[nH]c2ccccc2c1CCCCN1CC=C(c2ccccc2)CC1 | 50 | 5.4 | 318 | 
15 | COc1ccc(C2=CCN(CCCCc3c[nH]c4ccccc34)CC2)cc1 | 700 | 41 | <50 | 
16 | C1=C(c2ccccc2)CCN(CCCCCc2c[nH]c3ccccc23)C1 | 60 | 13 | <50 | 
17 | C1=C(c2ccccc2)CCN(CCCCc2c[nH]c3ccccc23)C1 | 105 |  | 864 | Ki (D(2) dopamine receptor [4]): 6.39 nM; ED50 (Rattus norvegicus [5]): > 3 mg/kg; Turns (Rattus norvegicus [6]): 44; Turns (Rattus norvegicus [7]): 422; Turns (Rattus norvegicus [8]): 99; Turns (Rattus norvegicus [9]): 201; Turns (Rattus norvegicus [10]): 825; Turns (Rattus norvegicus [11]): 68; Turns (Rattus norvegicus [12]): 936; Turns (Rattus norvegicus [13]): 236; Turns (Rattus norvegicus [14]): 412; Turns (Rattus norvegicus [15]): 1731
18 | c1ccc(C2CCN(CCCCc3c[nH]c4ccccc34)CC2)cc1 | > 100 | > 100 | <50 | 
19 | Fc1ccc(C2=CCN(CCCCc3c[nH]c4ccccc34)CC2)cc1 | 90 | 15 | <100 | 
20 | CN1CCc2cccc3c2[C@H]1Cc1ccc(O)c(O)c1-3 [APOMORPHINE] |  |  |  | ED50 (Rattus norvegicus [5]): 0.28 mg/kg; Turns (Rattus norvegicus [16]): 1268
21 | Oc1ccc2[nH]cc(CCCCN3CC=C(c4ccccc4)CC3)c2c1 [ROXINDOLE] |  | 0.88 | 948 | IC50 (D(2) dopamine receptor [17]): 5.95 nM; ED50 (Rattus norvegicus [18]): > 30 mg/kg; Turns (Rattus norvegicus [19]): 534; Turns (Rattus norvegicus [20]): 1694; Turns (Rattus norvegicus [21]): 2010; Turns (Rattus norvegicus [22]): 1132; Turns (Rattus norvegicus [23]): 251; Turns (Rattus norvegicus [24]): 397; Turns (Rattus norvegicus [25]): 830; Turns (Rattus norvegicus [26]): 926; Turns (Rattus norvegicus [27]): 718; Turns (Rattus norvegicus [28]): 2246; Turns (Rattus norvegicus [29]): 287; Turns (Rattus norvegicus [16]): 399
